Calls of active or inactive are those of the source. The calls are words filed in the database; no cut-off is given here.
Tests used:
Format in all cases: cell-based
[1] = target: T1, Antigen-presenting glycoprotein CD1d (Homo sapiens) (UniProt P15813); experiment: Binding affinity to C1R-hCD1d expressed in human B cells assessed as change in IFN-gamma/IL4 ratio in human iNKT cells upto 100 ng/ml after 36 hrs by ELISA
T1 sequence (whole entry): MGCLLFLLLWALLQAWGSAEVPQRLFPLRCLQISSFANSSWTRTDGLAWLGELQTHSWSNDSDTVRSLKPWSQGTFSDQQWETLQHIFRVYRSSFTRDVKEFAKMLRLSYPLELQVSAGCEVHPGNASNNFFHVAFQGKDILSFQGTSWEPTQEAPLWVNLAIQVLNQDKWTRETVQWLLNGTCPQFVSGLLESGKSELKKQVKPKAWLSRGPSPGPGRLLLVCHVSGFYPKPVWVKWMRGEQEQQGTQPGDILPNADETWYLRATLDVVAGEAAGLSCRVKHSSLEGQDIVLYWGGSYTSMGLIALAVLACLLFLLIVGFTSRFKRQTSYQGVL
Method in brief: (§1)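 C1R cells expressing human CD1d were pulsed with lipid at a range of concentrations. 5 × 10⁴ pulsed targets were co-cultured with 2 × 10⁴ human iNKT line cells at 37 °C for 36 h. IFN-γ and IL-4 in the harvested supernatants were quantified by ELISA, and IFN-γ/IL-4 and IL-4/IFN-γ ratios were derived from these values.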

[2] = target: T1, Antigen-presenting glycoprotein CD1d (Homo sapiens); experiment: Binding affinity to C1R-hCD1d expressed in human B cells assessed as increase in Th1 cytokine release in mouse iNKT cells upto 100 ng/ml after 36 hrs by ELISA
[3] = target: T1, Antigen-presenting glycoprotein CD1d (Homo sapiens); experiment: Binding affinity to C1R-hCD1d expressed in human B cells assessed as increase in Th2 cytokine release in mouse iNKT cells upto 100 ng/ml after 36 hrs by ELISA
[4] = target: T1, Antigen-presenting glycoprotein CD1d (Homo sapiens); experiment: Binding affinity to C1R-hCD1d expressed in human B cells assessed as activation of IFN-gamma release in human iNKT cells upto 100 ng/ml after 36 hrs by ELISA; method in brief: as §1
[5] = target: T1, Antigen-presenting glycoprotein CD1d (Homo sapiens); experiment: Binding affinity to C1R-hCD1d expressed in human B cells assessed as activation of IL-4 release in human iNKT cells upto 100 ng/ml after 36 hrs by ELISA; method in brief: as §1
[6] = target: T1, Antigen-presenting glycoprotein CD1d (Homo sapiens); experiment: Binding affinity to C1R-hCD1d expressed in human B cells assessed as increase in IFN-gamma/IL4 ratio in mouse iNKT cells upto 100 ng/ml after 36 hrs by ELISA

What does the source list for `CCCCCCCCCCCCCCCCCCCCCCCCCC(=O)N[C@@H](CO[C@H]1O[C@H](CO)[C@H](O)[C@H](O)[C@H]1O)[C@H](O)[C@H](O)CCCCCCCC`?
Activity [1]: inactive; Activity [2]: Active; Activity [3]: Active; Activity [4]: Active; Activity [5]: Active; Activity [6]: Active

What does the source list for `CCCCC/C=C\C/C=C\CCCCCCCCCC(=O)N[C@@H](CO[C@H]1O[C@H](CO)[C@H](O)[C@H](O)[C@H]1O)[C@H](O)[C@H](O)CCCCCCCCCCCCCC`?
Activity [1]: inactive; Activity [2]: Active; Activity [3]: Active; Activity [6]: Active

For `CCCCCCCCCCCCCCCCCCCCCCCCCC(=O)N[C@@H](CO[C@H]1O[C@H](CO)[C@H](O)[C@H](O)[C@H]1O)[C@H](O)[C@H](O)CCCCCCCCCCC`, which Activity [1] is on record?
Its Activity is “inactive”.

And the Activity [2]?
Its Activity is “Active”.

What about the Activity [3] of the same compound?
The Activity was “Active”.

What about the Activity [4] of the same compound?
The Activity was “Active”.

What about the Activity [5] of the same compound?
Its Activity is “Active”.

And the Activity [6]?
Its Activity is “Active”.

Which Activity [1] does the source give for `CCCCCCCCCCCCCCCCCCCCCCCCCC(=O)N[C@@H](CO[C@H]1O[C@H](CO)[C@H](O)[C@H](O)[C@H]1O)[C@H](O)[C@H](O)CCCCC` here?
The Activity was “inactive”.

What about the Activity [2] of the same compound?
Its Activity is “Active”.

What about the Activity [3] of the same compound?
The Activity was “Active”.

And the Activity [4]?
The Activity was “Active”.

And the Activity [5]?
Its Activity is “Active”.

And the Activity [6]?
Its Activity is “Active”.

Which results are given for `CCCCCCCCCCCCCCCCCCCCCCCCCC(=O)N[C@@H](CO[C@H]1O[C@H](CO)[C@H](O)[C@H](O)[C@H]1O)[C@H](O)[C@H](O)CCCCCCCCCCCCCC`?
Activity [1]: inactive; Activity [2]: Active; Activity [4]: Active; Activity [5]: Active; Activity [6]: Active
